Results of several laboratories.
Compare with care: the assays were run in different laboratories.
RET: Proto-oncogene tyrosine-protein kinase receptor Ret (RET, Homo sapiens, UniProt P07949)
RET M918T: Proto-oncogene tyrosine-protein kinase receptor Ret (RET, Homo sapiens, UniProt P07949, M918T)
RET V804L: Proto-oncogene tyrosine-protein kinase receptor Ret (RET, Homo sapiens, UniProt P07949, V804L)
RET V804M: Proto-oncogene tyrosine-protein kinase receptor Ret (RET, Homo sapiens, UniProt P07949, V804M)

C[C@H]1CCN(c2nccc(-c3cnn4ncccc34)n2)C1 — remaining binding (RET; binding; 1 µM): 97%
CN1CCN(c2ccc(Nc3nccc(-c4cccc([N+](=O)[O-])c4)n3)cc2C(F)(F)F)CC1 — remaining binding (RET M918T; binding; 10 µM): 34%
CCN1CCN(Cc2ccc(C(=O)Nc3ccc(C)c(Oc4ccc5c(c4)CC(=O)N5)c3)cc2C(F)(F)F)CC1 — remaining binding (RET V804L; binding; competition with immobilised ligand; 1 µM): 99%
CN(C)c1nccc(-c2cnc3ncccn23)n1 — remaining binding (RET; binding; 1 µM): 91%
CNC(=O)[C@@H]1CC[C@@H](n2c(-c3ccc4cnccc4c3)nc3ccc(C(=O)NCc4cccc(C(N)=O)c4)cc32)C1 — remaining binding (RET V804M; binding; competition with immobilised ligand; 1 µM): 100%
Cn1nc(C(F)(F)F)cc1-c1cnc(N2CCc3cc(S(=O)(=O)Nc4c(F)cc(Cl)cc4F)cc(N4CCCC4=O)c32)nc1 — remaining binding (RET V804M; cell-free assay; competition with immobilised ligand; 1 µM): 98%
O=C(c1ccc(Nc2nccc(-c3cc4ccccc4s3)n2)cc1)N1CCC(N2CCCC2)CC1 — remaining binding (RET; binding; competition with immobilised ligand; 1 µM): 85%
N[C@@H]1CCN(c2nccc(-c3cnn4ncccc34)n2)C1 — remaining binding (RET V804L; binding; 1 µM): 94%
O=C(c1ccc(Nc2ncc(Cl)c(-c3ccc(Cl)s3)n2)cc1)N1CCC(N2CCCC2)CC1 — remaining binding (RET V804L; binding; competition with immobilised ligand; 1 µM): 10%
Nc1ncc2c(n1)-c1c([nH]c3ccc(C#CC4CC4)cc13)CCCC2 — remaining binding (RET V804L; binding; competition with immobilised ligand; 1 µM): 96%
FC(F)(F)Oc1cccc(-c2cnc3ccc(-c4ccncc4)nn23)c1 — remaining binding (RET; cell-free assay; competition with immobilised ligand; 5 µM): 86%
C[C@@H](c1ccc(-n2cnc3c(N)ncnc32)cc1)N1CCc2nn(C)c(Cc3ccccc3)c2C1=O — remaining binding (RET; binding; competition with immobilised ligand; 0.1 µM): 81%
c1cncc(-c2cccc(Nc3nccc(NC4CCCCC4)n3)c2)c1 — remaining binding (RET V804L; binding; competition with immobilised ligand; 10 µM): 10%
COc1cnc(Nc2cccc(S(N)(=O)=O)c2)nc1N1CCN(c2ccccc2)C(=O)C1 — remaining binding (RET V804M; binding; competition with immobilised ligand; 1 µM): 77%
O=C(Nc1c[nH]nc1C(=O)NC1CCNCC1)c1cc(F)cc(F)c1 — remaining binding (RET M918T; binding; competition with immobilised ligand; 1 µM): 100%
O=C(O)c1cc(-c2ccc(C3CCNCC3)cc2)c2ccc(-c3ccc(C(F)(F)F)cc3)cc2c1 — remaining binding (RET V804M; cell-free assay; competition with immobilised ligand; 1 µM): 100%
COc1ncc2cc3ccccc3nc2c1C#N — remaining binding (RET V804L; cell-free assay; competition with immobilised ligand; 5 µM): 94%
CN(C)c1nccc(-c2cnn3ncccc23)n1 — remaining binding (RET; binding; 1 µM): 91%
N#CC1(c2ccccn2)CCN(Cc2cc(C(=O)N3CCCC3)c(=O)n3ccccc23)CC1 — remaining binding (RET M918T; cell-free assay; competition with immobilised ligand; 1 µM): 88%
COc1cnc(Nc2cccc(S(N)(=O)=O)c2)nc1N1CCN(c2ccccc2)CC1 — remaining binding (RET V804M; binding; competition with immobilised ligand; 1 µM): 67%
COc1cc(-c2cn(C3CCc4ccccc4N(CC(F)(F)F)C3=O)nn2)ccc1-n1ccc(C)n1 (centres unmarked) — remaining binding (RET M918T; cell-free assay; competition with immobilised ligand; 1 µM): 100%
O=C(c1ccc(Nc2ncc(Cl)c(-c3cc4ccccc4s3)n2)cc1)N1CCC(N2CCCC2)CC1 — remaining binding (RET; binding; competition with immobilised ligand; 1 µM): 25%
CC1CCCN1c1nccc(-c2cnn3ncccc23)n1 (centres unmarked) — remaining binding (RET M918T; binding; 1 µM): 89%
O=C(NCC1CCOCC1)c1n[nH]cc1NC(=O)c1c(F)cccc1F — remaining binding (RET M918T; binding; competition with immobilised ligand; 1 µM): 96%
COc1ccnn2ncc(-c3ccnc(N(C)C)n3)c12 — remaining binding (RET V804L; binding; 1 µM): 100%
CNC(=O)Nc1ccc2c(c1)CC[C@@]21OC(=O)N(CC(=O)N(Cc2ccc(F)cc2)[C@@H](C)C(F)(F)F)C1=O — remaining binding (RET V804M; cell-free assay; competition with immobilised ligand; 1 µM): 98%
C=CC(=O)N1CCC(C(=O)NCC(=O)N2CCN(c3nc(-c4cnc(N)nc4C(F)F)nc(N4CCOCC4)n3)CC2)CC1 — remaining binding (RET M918T; binding; competition with immobilised ligand; 1 µM): 97%
CN1CCN(c2ccc(Nc3nccc(-c4ccccc4)n3)cc2C(F)(F)F)CC1 — remaining binding (RET V804L; binding; 10 µM): 40%
O=C(NCCCN1CCOCC1)c1ccc(Nc2ncc(Cl)c(-c3ccc(Cl)s3)n2)cc1 — remaining binding (RET M918T; binding; competition with immobilised ligand; 1 µM): 15%
O=C(N1CCS(=O)(=O)CC1)N1C[C@H](c2ccc(OC(F)(F)F)cc2)C[C@H](c2nc(C3CC3)no2)C1 — remaining binding (RET M918T; cell-free assay; competition with immobilised ligand; 1 µM): 92%
F[C@@H]1CCN(c2nccc(-c3cnn4ncccc34)n2)C1 — remaining binding (RET V804M; binding; 1 µM): 72%
c1ccc(N2CCN(Cc3nc4ccccc4[nH]3)CC2)nc1 — remaining binding (RET; cell-free assay; competition with immobilised ligand; 1 µM): 100%
O=C(NCCCN1CCOCC1)c1ccc(Nc2nccc(-c3cc4ccccc4s3)n2)cc1 — remaining binding (RET V804L; binding; competition with immobilised ligand; 1 µM): 100%
O=C(N[C@H]1CCCCC/C=C\C2C[C@@]2(C(=O)O)NC(=O)[C@@H]2C[C@@H](Oc3ccncc3)CN2C1=O)OC1CCCC1 (some centres unmarked) — remaining binding (RET V804M; binding; competition with immobilised ligand; 1 µM): 100%
Cc1cnc(Nc2ccc(C(=O)N3CCC(N4CCCC4)CC3)cc2)nc1-c1cc2ccccc2s1 — remaining binding (RET; binding; competition with immobilised ligand; 1 µM): 12%
